According to ChEMBL document CHEMBL1156066 (J Med Chem, 2009):
pEC50, pIC50: −log10 of the molar value. ≈ marks a conversion by molar mass, not a printed value.

How the values were obtained:
[1] = Inhibition of HIV1 LAI gp120/CD4 interaction in human HeLa67 cells assessed as inhibition of viral entry after 3 days by luciferase reporter gene assay; type: cell-based
How it was run: (§1)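 HeLa 67 cells (HeLa expressing CD4, CCR5 and CXCR4; DMEM, 10% heat-inactivated FBS, penicillin/streptomycin) were plated at 10^5 cells/well the day before infection. They were then infected with HIV LAI-Δenv-luc pseudotyped with JRFL or LAI envelope, in the presence of 10-step 3-fold DMSO serial dilutions (30 mM stocks), run in duplicate. After 3 days at 37 C, firefly luciferase was read. EC50 was from a one-site fit.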

[2] = Lipophilicity, log D at pH 6.5; type: physicochemical; conditions: buffer
How it was run: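 Log D was measured by the octanol/water shake-flask method using phosphate buffered solution, pH 6.5.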

Cytochrome P450 2C9 = Cytochrome P450 2C9 (Homo sapiens, UniProt P11712); assay: Inhibition of recombinant CYP2C9; type: ADME
[3] = Metabolic stability in human liver microsomes assessed as half life; type: ADME, Microsome
Cytochrome P450 3A4 [4] = target: T1, Cytochrome P450 3A4 (Homo sapiens, UniProt P08684); assay: Inhibition of recombinant CYP3A4 using 7-benzyloxyresorufin as substrate; type: ADME
[5] = target: Voltage-gated inwardly rectifying potassium channel KCNH2 (Homo sapiens, UniProt Q12809); assay: Inhibition of human ERG by channel flux assay
[6] = Cytotoxicity against human MT2 cells after 3 days by XTT assay; type: cell-based
How it was run: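 Uninfected MT-2 cells were exposed to 10-step 3-fold serial compound dilutions (30 mM DMSO stocks), run in parallel with the antiviral assay. Cell health was read by XTT after 3 days. CC50 was fitted with the same one-site equation as EC50.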

Cytochrome P450 2D6 = Cytochrome P450 2D6 (Homo sapiens, UniProt P10635); assay: Inhibition of recombinant CYP2D6; type: ADME
Cytochrome P450 3A4 [7] = target: T1, Cytochrome P450 3A4; assay: Inhibition of recombinant CYP3A4 using benzyloxy-4-(trifluoromethyl)coumarin as substrate; type: ADME
[8] = Aqueous solubility of crystalline form of compound in buffer solution of pH 6.5 at 25 degC; type: physicochemical
How it was run: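 Solubility of the crystalline solid was measured 24-72 h after adding it to phosphate buffered solution, pH 6.5, at room temperature.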

[9] = Permeability across human Caco-2 cell membrane at pH 6.5; type: ADME, cell-based; conditions: Caco-2, pH 6.5, read-out: permeability
Cytochrome P450 1A2 = target: T2, Cytochrome P450 1A2 (Homo sapiens, UniProt P05177); assay: Inhibition of recombinant CYP1A2; type: ADME
T2 sequence (P05177 whole entry): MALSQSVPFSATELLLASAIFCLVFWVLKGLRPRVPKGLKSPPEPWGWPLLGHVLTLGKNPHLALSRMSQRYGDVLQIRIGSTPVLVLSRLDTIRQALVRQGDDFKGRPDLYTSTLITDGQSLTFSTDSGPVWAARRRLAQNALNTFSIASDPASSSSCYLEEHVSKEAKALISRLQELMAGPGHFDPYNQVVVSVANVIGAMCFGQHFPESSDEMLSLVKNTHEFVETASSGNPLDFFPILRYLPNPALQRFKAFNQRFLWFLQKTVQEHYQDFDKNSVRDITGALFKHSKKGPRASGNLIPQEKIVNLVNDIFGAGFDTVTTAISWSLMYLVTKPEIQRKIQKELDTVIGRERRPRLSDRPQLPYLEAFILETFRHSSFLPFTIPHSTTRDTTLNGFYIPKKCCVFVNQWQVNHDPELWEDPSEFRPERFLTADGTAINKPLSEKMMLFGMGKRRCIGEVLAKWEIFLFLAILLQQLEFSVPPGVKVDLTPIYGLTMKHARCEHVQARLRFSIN

Cytochrome P450 2C19 = Cytochrome P450 2C19 (Homo sapiens, UniProt P33261); assay: Inhibition of recombinant CYP2C19; type: ADME
[10] = Inhibition of HIV1 JRFL gp120/CD4 interaction in human HeLa67 cells assessed as inhibition of viral entry after 3 days by luciferase reporter gene assay; type: cell-based; how it was run: as §1

Cytochrome P450 2D6, sequence (P10635 whole entry): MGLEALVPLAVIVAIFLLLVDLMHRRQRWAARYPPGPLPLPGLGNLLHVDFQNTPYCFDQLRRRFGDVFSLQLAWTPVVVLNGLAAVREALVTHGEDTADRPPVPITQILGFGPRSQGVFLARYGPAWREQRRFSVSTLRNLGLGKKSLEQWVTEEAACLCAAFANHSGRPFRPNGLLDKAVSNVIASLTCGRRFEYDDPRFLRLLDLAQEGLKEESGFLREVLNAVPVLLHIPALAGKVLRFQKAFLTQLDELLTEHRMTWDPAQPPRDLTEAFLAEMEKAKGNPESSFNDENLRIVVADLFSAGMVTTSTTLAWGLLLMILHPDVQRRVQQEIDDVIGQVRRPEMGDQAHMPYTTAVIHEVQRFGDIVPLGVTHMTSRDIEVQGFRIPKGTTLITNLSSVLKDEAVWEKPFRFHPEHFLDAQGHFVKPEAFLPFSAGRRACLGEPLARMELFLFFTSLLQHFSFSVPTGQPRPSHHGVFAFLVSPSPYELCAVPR
Cytochrome P450 2C9, sequence (P11712 whole entry): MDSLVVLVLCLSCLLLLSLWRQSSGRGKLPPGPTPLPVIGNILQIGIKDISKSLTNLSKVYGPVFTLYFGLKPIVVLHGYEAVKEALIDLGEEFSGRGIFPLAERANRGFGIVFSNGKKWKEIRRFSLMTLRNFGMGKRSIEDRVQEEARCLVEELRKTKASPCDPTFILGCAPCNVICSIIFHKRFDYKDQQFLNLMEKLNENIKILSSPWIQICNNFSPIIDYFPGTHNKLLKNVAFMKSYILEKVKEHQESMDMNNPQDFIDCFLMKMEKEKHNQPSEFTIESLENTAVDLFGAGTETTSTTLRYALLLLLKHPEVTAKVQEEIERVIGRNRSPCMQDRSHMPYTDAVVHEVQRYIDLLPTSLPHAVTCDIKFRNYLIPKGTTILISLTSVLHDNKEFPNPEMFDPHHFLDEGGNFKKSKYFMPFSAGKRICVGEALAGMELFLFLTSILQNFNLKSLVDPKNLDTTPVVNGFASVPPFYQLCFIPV
T1 sequence (P08684 whole entry): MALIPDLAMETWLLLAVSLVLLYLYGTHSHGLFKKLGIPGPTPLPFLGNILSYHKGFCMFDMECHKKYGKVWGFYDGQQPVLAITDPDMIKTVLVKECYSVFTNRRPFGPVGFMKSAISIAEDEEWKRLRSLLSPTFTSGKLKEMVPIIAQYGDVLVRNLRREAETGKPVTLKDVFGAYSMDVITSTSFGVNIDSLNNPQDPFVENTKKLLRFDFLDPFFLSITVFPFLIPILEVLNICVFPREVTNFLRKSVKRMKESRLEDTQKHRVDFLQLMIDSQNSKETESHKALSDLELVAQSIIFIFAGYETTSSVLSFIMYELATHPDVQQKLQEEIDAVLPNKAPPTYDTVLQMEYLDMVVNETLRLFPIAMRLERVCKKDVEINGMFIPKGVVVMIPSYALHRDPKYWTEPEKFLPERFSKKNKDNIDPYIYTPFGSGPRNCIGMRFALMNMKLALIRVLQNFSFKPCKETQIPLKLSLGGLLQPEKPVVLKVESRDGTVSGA
Cytochrome P450 2C19, sequence (P33261 whole entry): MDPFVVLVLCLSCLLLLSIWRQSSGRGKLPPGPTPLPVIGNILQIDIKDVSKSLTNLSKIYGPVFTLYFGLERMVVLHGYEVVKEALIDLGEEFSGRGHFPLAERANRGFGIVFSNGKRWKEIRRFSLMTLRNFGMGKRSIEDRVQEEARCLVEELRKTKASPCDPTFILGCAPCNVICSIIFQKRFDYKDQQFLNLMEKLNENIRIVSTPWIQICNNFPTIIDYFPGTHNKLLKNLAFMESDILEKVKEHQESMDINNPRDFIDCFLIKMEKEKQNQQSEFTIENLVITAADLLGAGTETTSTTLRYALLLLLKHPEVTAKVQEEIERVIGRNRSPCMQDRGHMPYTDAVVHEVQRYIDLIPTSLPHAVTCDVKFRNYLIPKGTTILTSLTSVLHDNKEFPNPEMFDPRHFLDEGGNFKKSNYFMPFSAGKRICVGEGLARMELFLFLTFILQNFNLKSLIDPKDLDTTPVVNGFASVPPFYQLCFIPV
Voltage-gated inwardly rectifying potassium channel KCNH2, sequence (Q12809 whole entry): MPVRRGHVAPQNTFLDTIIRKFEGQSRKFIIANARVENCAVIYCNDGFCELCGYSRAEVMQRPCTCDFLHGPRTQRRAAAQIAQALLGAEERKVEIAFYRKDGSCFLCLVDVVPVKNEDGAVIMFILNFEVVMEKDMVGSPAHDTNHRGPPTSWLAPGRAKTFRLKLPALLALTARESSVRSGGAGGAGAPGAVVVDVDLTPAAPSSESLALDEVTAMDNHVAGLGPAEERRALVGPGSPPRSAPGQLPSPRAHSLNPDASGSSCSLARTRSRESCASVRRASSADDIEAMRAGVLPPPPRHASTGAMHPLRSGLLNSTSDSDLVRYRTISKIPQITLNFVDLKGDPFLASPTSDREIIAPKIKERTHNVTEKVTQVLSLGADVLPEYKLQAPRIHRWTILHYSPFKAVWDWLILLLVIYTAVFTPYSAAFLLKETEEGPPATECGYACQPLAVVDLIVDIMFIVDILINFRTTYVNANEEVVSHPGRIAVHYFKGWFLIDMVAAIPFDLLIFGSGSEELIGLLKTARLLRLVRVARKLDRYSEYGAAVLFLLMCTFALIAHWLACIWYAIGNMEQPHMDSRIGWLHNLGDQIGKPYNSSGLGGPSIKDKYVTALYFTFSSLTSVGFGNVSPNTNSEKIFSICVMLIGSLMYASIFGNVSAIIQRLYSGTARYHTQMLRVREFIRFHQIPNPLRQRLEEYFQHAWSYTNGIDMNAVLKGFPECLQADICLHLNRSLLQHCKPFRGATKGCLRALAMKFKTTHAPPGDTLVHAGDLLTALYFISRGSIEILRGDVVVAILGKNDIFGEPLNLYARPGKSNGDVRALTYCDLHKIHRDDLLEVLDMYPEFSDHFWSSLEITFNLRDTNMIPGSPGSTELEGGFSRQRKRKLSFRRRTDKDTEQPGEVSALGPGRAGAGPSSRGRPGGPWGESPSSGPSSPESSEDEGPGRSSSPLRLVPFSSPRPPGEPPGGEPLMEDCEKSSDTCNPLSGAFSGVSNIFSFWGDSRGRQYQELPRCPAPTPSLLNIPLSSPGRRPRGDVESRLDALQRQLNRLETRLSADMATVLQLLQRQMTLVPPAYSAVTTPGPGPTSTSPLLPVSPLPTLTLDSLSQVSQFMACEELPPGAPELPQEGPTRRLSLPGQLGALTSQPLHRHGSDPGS

pEC50 [1]	logD [2]	pIC50 (Cytochrome P450 2C9)	half-life [3] [min]	pIC50 (Cytochrome P450 3A4 [4])	pIC50 (Cytochrome P450 2D6)	pIC50 (Cytochrome P450 3A4 [7])	solubility [8] [µg/mL]	Papp [9] [×10⁻⁶ cm/s]	pIC50 (Cytochrome P450 1A2)	pIC50 (Cytochrome P450 2C19)	pEC50 [10]	Structure (SMILES)	pIC50 [5]	CC50 at 72 h [6] [µM]
8.31	1.9	5.28	16.9	< 4.40	5.32	< 4.40	16 (≈ 42.6 µM)	16.9	< 4.40	5.59	8.40	C[C@@H]1CN(C(=O)c2ccccc2)CCN1C(=O)C(=O)c1c[nH]c2ccccc12	< 4.10	200
	1.5	4.77	38.5	< 4.40	4.42	< 4.40	487 (≈ 1290 µM)	< 1.5	< 4.40	5.14	7.67	C[C@@H]1CN(C(=O)c2ccccc2)CCN1C(=O)C(=O)c1c[nH]c2cnccc12	< 4.10	> 300
	0.9	< 4.40	> 100	< 4.40	< 4.40	< 4.40	932 (≈ 2480 µM)	7.6	< 4.40	4.44	8.80	C[C@@H]1CN(C(=O)c2ccccc2)CCN1C(=O)C(=O)c1c[nH]c2cccnc12	< 4.10	> 300
	1.2	< 4.40	> 100		< 4.40		419 (≈ 1110 µM)	1.9	< 4.40	4.77	6.24	C[C@@H]1CN(C(=O)c2ccccc2)CCN1C(=O)C(=O)c1c[nH]c2ccncc12	< 4.10	> 300
